Results as given in ChEMBL document CHEMBL1139384, “First Cdc7 kinase inhibitors: pyrrolopyridinones as potent and orally active antitumor agents. 2. Lead discovery” (J Med Chem, 2009).
Activity calls are given as the source filed them. The rule behind the calls is not given here.

Legend:
[1] = Clearance in Wistar rat at 10 mg/kg, iv administered as single dose; format: ADME, organism-based; parameters: dose 10 mg/kg, route intravenous; details: in vivo
In short: (§1)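 Single iv or oral dose in 5% dextrose to overnight-fasted animals. Nu/Nu mice: males, 3 per route, saphenous bleeds to 24 h. Han-Wistar rats: males, 3 per route, jugular bleeds to 24 h. Beagle dogs: 2 per sex, iv and po crossover 2 weeks apart, jugular bleeds to 48 h. Plasma by LC/MS/MS; noncompartmental parameters, AUC by linear trapezoid with extrapolation.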

Cytochrome P450 2C9 = Cytochrome P450 2C9 (Homo sapiens, UniProt P11712); assay: Inhibition of human CYP2C9; format: ADME
Chain of Cytochrome P450 2C9 (P11712 whole entry): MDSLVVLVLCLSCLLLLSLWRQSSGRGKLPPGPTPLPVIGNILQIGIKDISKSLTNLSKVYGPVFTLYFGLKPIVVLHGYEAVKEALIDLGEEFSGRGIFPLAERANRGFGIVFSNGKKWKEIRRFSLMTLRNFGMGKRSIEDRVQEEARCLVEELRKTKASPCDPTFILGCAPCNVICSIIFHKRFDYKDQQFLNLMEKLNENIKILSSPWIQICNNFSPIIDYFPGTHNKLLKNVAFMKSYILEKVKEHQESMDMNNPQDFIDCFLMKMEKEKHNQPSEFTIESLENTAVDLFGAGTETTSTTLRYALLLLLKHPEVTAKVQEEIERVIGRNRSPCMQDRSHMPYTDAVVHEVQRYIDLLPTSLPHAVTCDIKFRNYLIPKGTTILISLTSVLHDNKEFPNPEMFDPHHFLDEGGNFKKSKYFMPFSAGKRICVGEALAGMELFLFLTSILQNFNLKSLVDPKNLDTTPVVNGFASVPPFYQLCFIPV

COLO 205 = assay: Antiproliferative activity against human COLO205 cells after 72 hrs by luciferase based assay; format: functional, cell-based; details: COLO 205, 72 h
[2] = molecular target: Protein kinase C beta type (Homo sapiens, UniProt P05771); assay: Inhibition of PKCbeta
Chain of Protein kinase C beta type (P05771 whole entry): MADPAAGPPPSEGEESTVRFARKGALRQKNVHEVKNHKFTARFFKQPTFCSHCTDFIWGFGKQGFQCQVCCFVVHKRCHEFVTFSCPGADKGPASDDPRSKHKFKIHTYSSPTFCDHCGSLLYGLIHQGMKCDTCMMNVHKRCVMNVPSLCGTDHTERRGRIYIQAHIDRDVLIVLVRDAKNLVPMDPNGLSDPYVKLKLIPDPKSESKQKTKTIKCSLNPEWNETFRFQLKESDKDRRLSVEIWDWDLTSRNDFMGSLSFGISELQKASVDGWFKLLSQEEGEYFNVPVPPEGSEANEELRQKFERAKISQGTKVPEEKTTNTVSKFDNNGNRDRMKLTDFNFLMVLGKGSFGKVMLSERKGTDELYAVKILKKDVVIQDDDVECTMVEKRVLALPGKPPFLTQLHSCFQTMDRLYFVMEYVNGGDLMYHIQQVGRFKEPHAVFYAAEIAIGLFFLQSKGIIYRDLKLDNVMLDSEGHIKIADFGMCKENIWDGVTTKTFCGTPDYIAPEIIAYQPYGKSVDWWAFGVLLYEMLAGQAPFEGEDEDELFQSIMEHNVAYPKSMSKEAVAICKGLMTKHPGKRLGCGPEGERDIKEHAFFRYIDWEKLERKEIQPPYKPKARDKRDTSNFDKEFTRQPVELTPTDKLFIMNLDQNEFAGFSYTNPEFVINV

[3] = Metabolic stability in human hepatocytes expressing CYP3A4 assessed as drug remaining after 1 hr; format: ADME, cell-based, Hepatocyte; details: read-out: Stability
[4] = molecular target: T1, Cell division cycle 7-related protein kinase (Homo sapiens, UniProt O00311); assay: Inhibition of human Cdc7 assessed as inhibition of rate of phosphorylation of Mcm2 protein
Target sequence in this assay (O00311 whole entry): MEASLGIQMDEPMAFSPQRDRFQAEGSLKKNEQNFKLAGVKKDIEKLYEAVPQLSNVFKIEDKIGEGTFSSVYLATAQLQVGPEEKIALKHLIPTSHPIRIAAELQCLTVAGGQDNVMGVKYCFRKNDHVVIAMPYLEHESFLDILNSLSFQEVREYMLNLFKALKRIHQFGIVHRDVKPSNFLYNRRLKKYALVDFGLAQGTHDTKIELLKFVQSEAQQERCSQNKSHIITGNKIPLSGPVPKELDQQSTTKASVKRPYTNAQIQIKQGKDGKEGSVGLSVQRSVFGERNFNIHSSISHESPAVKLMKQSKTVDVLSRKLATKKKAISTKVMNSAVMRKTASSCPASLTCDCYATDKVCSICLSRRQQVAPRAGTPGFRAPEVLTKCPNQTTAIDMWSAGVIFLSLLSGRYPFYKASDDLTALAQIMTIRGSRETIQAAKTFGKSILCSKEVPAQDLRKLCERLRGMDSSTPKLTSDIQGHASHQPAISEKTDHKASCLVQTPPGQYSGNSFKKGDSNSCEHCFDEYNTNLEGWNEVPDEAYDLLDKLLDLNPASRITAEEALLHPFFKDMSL

[5] = molecular target: Cyclin-dependent kinase 5/CDK5 activator 1 (Homo sapiens, UniProt Q00535); assay: Inhibition of CDK5/p25; format: protein-complex assay
[6] = Volume of distribution at steady state in Beagle dog at 5 mg/kg, iv administered as single dose; format: ADME, organism-based, Canis lupus familiaris; parameters: dose 5 mg/kg, route intravenous; details: in vivo, read-out: Vdss
In short: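 Overnight-fasted Beagle dogs, 2 per sex, in a crossover design: 5 mg/kg iv and 10 mg/kg po, two weeks apart, in 5% dextrose. Jugular blood was drawn up to 48 h, and urine was collected over 0–8, 8–24 and 24–48 h. Samples were assayed by LC/MS/MS and analysed noncompartmentally.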

[7] = molecular target: Serine/threonine-protein kinase TAO3 (Homo sapiens, UniProt Q9H2K8); assay: Inhibition of TAO3
Chain of Serine/threonine-protein kinase TAO3 (Q9H2K8 whole entry): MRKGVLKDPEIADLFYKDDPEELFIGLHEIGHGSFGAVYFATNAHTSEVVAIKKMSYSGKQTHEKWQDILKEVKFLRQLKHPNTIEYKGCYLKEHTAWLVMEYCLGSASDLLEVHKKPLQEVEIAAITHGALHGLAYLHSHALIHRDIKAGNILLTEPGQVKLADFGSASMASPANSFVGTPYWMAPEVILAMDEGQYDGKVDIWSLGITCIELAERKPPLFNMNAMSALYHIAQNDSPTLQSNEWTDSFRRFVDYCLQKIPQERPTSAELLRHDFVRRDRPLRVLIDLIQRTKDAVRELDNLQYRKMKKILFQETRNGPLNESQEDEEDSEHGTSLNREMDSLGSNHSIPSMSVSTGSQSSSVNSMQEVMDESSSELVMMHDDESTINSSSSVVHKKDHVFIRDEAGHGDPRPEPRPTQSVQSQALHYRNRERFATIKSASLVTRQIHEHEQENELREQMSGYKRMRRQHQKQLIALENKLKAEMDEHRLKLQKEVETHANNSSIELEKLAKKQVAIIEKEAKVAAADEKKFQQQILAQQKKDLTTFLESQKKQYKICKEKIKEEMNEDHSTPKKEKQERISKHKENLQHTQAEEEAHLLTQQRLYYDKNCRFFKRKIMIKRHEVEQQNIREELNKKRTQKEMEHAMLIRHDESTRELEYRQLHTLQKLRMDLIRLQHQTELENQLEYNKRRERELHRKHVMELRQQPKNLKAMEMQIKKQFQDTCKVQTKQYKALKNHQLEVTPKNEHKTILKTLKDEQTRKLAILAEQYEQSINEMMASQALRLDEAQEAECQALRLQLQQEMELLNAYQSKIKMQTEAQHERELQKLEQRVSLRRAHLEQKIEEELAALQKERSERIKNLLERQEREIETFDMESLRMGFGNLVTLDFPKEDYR

[8] = molecular target: cAMP-dependent protein kinase catalytic subunit alpha (Homo sapiens, UniProt P17612); assay: Inhibition of PKAalpha
[9] = molecular target: T1, Cell division cycle 7-related protein kinase; assay: Inhibition of human Cdc7 in human A2780 cells assessed as inhibition of Ser40 phosphorylation of Mcm2 protein at 3 uM up to 24 hrs; format: cell-based
In short: (§2)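 Time course in A2780 cells held at 3 µM for up to 24 h. Extracts were made in 50 mmol/L Tris-HCl pH 6.8, 1% SDS, 1 mmol/L DTT with 10 s sonication, loaded at 15 µg per lane, and immunoblotted with antiphosphopeptide antibodies to MCM2 Ser40 and Ser53. Cleaved caspase 3 was also probed.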
Target sequence in this assay (O00311 whole entry, looked up): as the sequence (O00311 whole entry) above

Cytochrome P450 2C19 = Cytochrome P450 2C19 (Homo sapiens, UniProt P33261); assay: Inhibition of human CYP2C19; format: ADME
Chain of Cytochrome P450 2C19 (P33261 whole entry): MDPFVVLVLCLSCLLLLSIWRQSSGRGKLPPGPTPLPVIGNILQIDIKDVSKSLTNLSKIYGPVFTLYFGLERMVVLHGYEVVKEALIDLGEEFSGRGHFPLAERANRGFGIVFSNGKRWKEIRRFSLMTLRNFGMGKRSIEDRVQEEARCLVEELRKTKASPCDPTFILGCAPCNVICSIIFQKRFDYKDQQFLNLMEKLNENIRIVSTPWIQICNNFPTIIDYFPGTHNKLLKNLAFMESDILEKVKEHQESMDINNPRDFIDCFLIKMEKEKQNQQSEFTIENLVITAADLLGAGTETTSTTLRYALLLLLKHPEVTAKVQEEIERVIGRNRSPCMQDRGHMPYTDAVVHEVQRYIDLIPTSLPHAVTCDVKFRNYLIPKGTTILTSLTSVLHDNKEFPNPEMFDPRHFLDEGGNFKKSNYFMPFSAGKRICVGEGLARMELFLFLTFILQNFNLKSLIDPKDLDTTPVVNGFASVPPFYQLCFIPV

[10] = molecular target: Serine/threonine-protein kinase Chk1 (Homo sapiens, UniProt O14757); assay: Inhibition of CHK1
Mus musculus [11] = assay: Inhibition of human Cdc7 in human A2780 cells xenografted in CDI nu/nu mouse assessed as inhibition of Ser40 phosphorylation of Mcm2 protein at 60 mg/kg, po first dose administered at 6 hrs and second dose 3 hrs after first dose by Western blot; format: functional, organism-based; parameters: dose 60 mg/kg
In short: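 Mice bearing A2780 xenografts given two oral doses of 60 mg/kg, the second 3 h after the first, over 6 h, or vehicle. Explanted tumors blotted for Mcm2 phospho-Ser40 and phospho-Ser53, with total MCM2 and tubulin as loading controls.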

[12] = Cmax in nu/nu mouse at 10 mg/kg, iv administered as single dose; format: ADME, organism-based; parameters: dose 10 mg/kg, route intravenous; details: in vivo; in short: as §1
A2780 [13] = assay: Antiproliferative activity against human A2780 cells after 72 hrs by luciferase based assay; format: functional, cell-based; details: Homo sapiens, A2780, 72 h
Cytochrome P450 1A2 = Cytochrome P450 1A2 (Homo sapiens, UniProt P05177); assay: Inhibition of human CYP1A2; format: ADME
Chain of Cytochrome P450 1A2 (P05177 whole entry): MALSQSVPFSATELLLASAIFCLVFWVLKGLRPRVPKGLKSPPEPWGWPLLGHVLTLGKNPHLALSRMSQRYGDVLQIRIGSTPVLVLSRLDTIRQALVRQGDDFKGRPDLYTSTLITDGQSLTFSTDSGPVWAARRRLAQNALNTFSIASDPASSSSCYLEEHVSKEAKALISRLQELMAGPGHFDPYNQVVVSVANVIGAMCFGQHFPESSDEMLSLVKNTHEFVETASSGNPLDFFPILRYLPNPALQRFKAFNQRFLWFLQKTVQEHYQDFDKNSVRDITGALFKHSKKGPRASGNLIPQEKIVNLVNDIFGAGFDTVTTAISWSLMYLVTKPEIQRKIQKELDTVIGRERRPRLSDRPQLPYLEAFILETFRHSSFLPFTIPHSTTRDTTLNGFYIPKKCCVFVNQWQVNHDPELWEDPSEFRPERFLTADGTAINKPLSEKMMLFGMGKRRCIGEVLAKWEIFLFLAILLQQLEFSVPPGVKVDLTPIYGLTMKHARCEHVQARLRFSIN

[14] = molecular target: Serine/threonine-protein kinase PLK1 (Homo sapiens, UniProt P53350)
Chain of Serine/threonine-protein kinase PLK1 (P53350 whole entry): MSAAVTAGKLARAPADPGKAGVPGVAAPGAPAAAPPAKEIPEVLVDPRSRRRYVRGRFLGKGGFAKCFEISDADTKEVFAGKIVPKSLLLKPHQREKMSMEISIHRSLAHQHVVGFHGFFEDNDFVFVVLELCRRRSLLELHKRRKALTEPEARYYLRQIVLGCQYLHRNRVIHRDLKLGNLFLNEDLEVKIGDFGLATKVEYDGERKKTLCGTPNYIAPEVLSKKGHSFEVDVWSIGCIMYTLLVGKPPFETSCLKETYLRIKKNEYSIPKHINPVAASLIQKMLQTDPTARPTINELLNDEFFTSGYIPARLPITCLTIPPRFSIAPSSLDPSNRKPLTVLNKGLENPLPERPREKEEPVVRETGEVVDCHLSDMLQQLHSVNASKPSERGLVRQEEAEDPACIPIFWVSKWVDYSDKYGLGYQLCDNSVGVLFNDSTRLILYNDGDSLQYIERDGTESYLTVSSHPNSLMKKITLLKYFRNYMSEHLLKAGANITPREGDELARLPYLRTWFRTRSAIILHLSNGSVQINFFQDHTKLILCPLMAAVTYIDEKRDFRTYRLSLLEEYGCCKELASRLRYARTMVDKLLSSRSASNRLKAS

[15] = Inhibition of Cdk1b
[16] = molecular target: ALK tyrosine kinase receptor (Homo sapiens, UniProt Q9UM73); assay: Inhibition of ALK
Mus musculus [17] = assay: Inhibition of human Cdc7 in human A2780 cells xenografted in CDI nu/nu mouse assessed as inhibition of Ser53 phosphorylation of Mcm2 protein at 60 mg/kg, po first dose administered at 6 hrs and second dose 3 hrs after first dose by Western blot; format: functional, organism-based; parameters: dose 60 mg/kg
In short: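 A2780 human ovarian carcinoma grown subcutaneously in CDI nu/nu mice. Two oral doses of 60 mg/kg were given within 6 h, the second 3 h after the first. Tumors were explanted and analysed by Western blot for MCM2 phosphorylated at Ser40 and Ser53, with total MCM2 and tubulin as loading controls. Vehicle-treated tumors served as controls.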

[18] = AUC (0 to infinity) in nu/nu mouse at 10 mg/kg, po administered as single dose; format: ADME, organism-based; parameters: time infinity, dose 10 mg/kg, route oral; details: plasma; in short: as §1
A2780 [19] = assay: Induction of apoptosis in human A2780 cells assessed as caspase 3 activation at 3 uM up to 24 hrs; format: functional, cell-based
In short: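 A2780 cells held at 3 µM for up to 24 h; extracts in Tris-HCl pH 6.8 with 1% SDS and DTT, 15 µg protein per lane; cleaved caspase 3 detected by Western blot.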

Cytochrome P450 2D6 = Cytochrome P450 2D6 (Homo sapiens, UniProt P10635); assay: Inhibition of human CYP2D6; format: ADME
Chain of Cytochrome P450 2D6 (P10635 whole entry): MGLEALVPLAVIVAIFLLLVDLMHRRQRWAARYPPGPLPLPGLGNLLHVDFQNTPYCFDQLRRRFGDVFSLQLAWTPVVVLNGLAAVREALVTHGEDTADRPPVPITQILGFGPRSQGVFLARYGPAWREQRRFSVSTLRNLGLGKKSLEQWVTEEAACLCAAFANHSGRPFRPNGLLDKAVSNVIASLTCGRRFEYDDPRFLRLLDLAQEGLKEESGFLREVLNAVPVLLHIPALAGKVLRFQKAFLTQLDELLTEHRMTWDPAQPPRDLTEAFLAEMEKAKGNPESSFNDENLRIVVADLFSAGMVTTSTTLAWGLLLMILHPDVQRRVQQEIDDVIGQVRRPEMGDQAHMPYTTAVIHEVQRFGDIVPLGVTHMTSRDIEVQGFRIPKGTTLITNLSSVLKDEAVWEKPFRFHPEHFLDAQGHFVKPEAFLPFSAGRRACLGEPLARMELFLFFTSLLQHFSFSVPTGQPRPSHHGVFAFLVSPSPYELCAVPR

[20] = Half life in nu/nu mouse at 10 mg/kg, po administered as single dose; format: ADME, organism-based; parameters: dose 10 mg/kg, route oral; details: in vivo; in short: as §1
[21] = molecular target: T1, Cell division cycle 7-related protein kinase; assay: Inhibition of human Cdc7 in human A2780 cells assessed as inhibition of Ser53 phosphorylation of Mcm2 protein at 3 uM up to 24 hrs; format: cell-based; in short: as §2
Target sequence in this assay (O00311 whole entry, looked up): as the sequence (O00311 whole entry) above

[22] = AUC (0 to infinity) in Beagle dog at 10 mg/kg, po administered as single dose; format: ADME, organism-based, Canis lupus familiaris; parameters: time infinity, dose 10 mg/kg, route oral; details: plasma; in short: as §1

SMILES: Nc1nccc(-c2cc3c([nH]2)[C@@H](CCF)CNC3=O)n1
- clearance [1]: 30 mL/min/kg
- Activity (Cytochrome P450 2C9): Not Active
- IC50 (COLO 205): 500 nM
- IC50 [2]: 1150 nM
- remaining at 1 h [3]: 95%
- IC50 [4]: 2 nM
- IC50 [5]: 1620 nM
- Vd [6]: 2.1 L/kg
- IC50 [7]: 126 nM
- IC50 [8]: > 4000 nM
- Activity [9]: Active
- Activity (Cytochrome P450 2C19): Not Active
- IC50 [10]: > 4000 nM
- Activity (Mus musculus [11]): Active
- Cmax [12]: 20.3 µM
- IC50 (A2780 [13]): 500 nM
- Activity (Cytochrome P450 1A2): Not Active
- IC50 [14]: 574 nM
- IC50 [15]: 30 nM
- IC50 [16]: > 4000 nM
- Activity (Mus musculus [17]): Active
- AUC(0-inf) [18]: 5 µM·h
- Activity (A2780 [19]): Active
- Activity (Cytochrome P450 2D6): Not Active
- half-life [20]: 1 h
- Activity [21]: Active
- AUC(0-inf) [22]: 6.4 µM·h
